Test [1] deals with Sodium/potassium-transporting ATPase. Kind of test: Binding affinity towards Na+,K+ -ATPase isolated from dog kidney. The test is classed as protein-complex assay, Canis lupus familiaris. The method in brief: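 Displacement of specific [3H]ouabain binding from the Na+,K+-ATPase receptor, enzyme isolated from dog kidney and purified per Jørgensen. Means of two to three separate experiments in duplicate.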

For a further test, the species on record is Cavia porcellus. Kind of test: In vitro increase in contractile force of the guine pig atrium. Type of test: functional, organism-based. The settings on record: Cardiac atrium. The method in brief:
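Left atria from male guinea pigs (300-500 g) in organ baths of bicarbonate salt solution with glucose and sucrose, 95% O2/5% CO2, 32 °C, 500 mg resting tension. Field-stimulated at 1 Hz (1 ms, twice threshold voltage). After 60 min equilibration, cumulative concentrations added, each held until maximal response or arrhythmia. Read-out: maximal increase in contractile force; EC50 from concentration–response curves.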

We go through 19 molecules from ChEMBL document CHEMBL1134675, “17 alpha-O-(aminoalkyl)oxime derivatives of 3 beta,14 beta-dihydroxy-5 beta-androstane and 3 beta-hydroxy-14-oxoseco-D-5 beta-androstane as inhibitors of Na(+),K(+)-ATPase at the digitalis receptor” (J Med Chem, 2001).

`CC[C@H](/C=N/OCCN(C)C)[C@@]1(C)CCC2C(CC[C@@H]3C[C@@H](O)CC[C@]23C)C1=O` (stereo not given in full) had a half-maximal inhibitory concentration (IC50) in test [1] of 4000 nM.
On to `C[C@]12CC[C@H](O)C[C@H]1CC[C@@H]1[C@@H]2CC[C@]2(C)[C@H](C/C=N/OCCN)CC[C@]12O`, for which the IC50 in test [1] is 50 nM. Also, in the test listed under Cavia porcellus, the EC50 was found to be 3500 nM.
Regarding `CN(C)CCO/N=C/C[C@@H]1CC[C@]2(O)[C@@H]3CC[C@@H]4C[C@@H](O)CC[C@]4(C)[C@H]3CC[C@]12C`, the IC50 in test [1] is 250 nM.
The molecule `CC[C@@H](/C=N/OCCN(C)C)[C@@]1(C)CCC2C(CC[C@H]3C[C@@H](O)CC[C@]23C)C1=O` (stereo not given in full) yielded an IC50 in test [1] of 500 nM.
As to `C[C@@H](C/C=N/OCCN)[C@@]1(C)CCC2C(CC[C@@H]3C[C@@H](O)CC[C@]23C)C1=O` (stereo not given in full), the half-inhibitory concentration (IC50) in test [1] is 100 nM.
Turning to `C[C@]12CC[C@H](O)C[C@H]1CC[C@@H]1[C@@H]2CC[C@]2(C)[C@H](/C=N/OCCCN)CC[C@]12O`, the half-inhibitory concentration (IC50) in test [1] is 400 nM. The molecule further showed a concentration for a half-maximal effect (EC50) in the test filed under Cavia porcellus of 18000 nM.
For `CC[C@@H](C/C=N/OCCN)[C@@]1(C)CCC2C(CC[C@H]3C[C@@H](O)CC[C@]23C)C1=O` (stereo not given in full), the 50% inhibitory concentration (IC50) in test [1] came out at 160 nM.
In turn, `CC[C@@H](C/C=N/OCCN(C)C)[C@@]1(C)CCC2C(CC[C@@H]3C[C@@H](O)CC[C@]23C)C1=O` (stereo not given in full) had an IC50 in test [1] of 100 nM. In the test filed under Cavia porcellus, this molecule came in with a 50% effective concentration (EC50) of 2000 nM.
`CN(C)CCO/N=C/[C@@H]1CC[C@]2(O)[C@@H]3CC[C@@H]4C[C@@H](O)CC[C@]4(C)[C@H]3CC[C@]12C` came in with an IC50 in test [1] of 1600 nM.
In the case of `C[C@]12CC[C@H](O)C[C@H]1CC[C@@H]1[C@@H]2CC[C@]2(C)[C@H](C/C=N/OCCCN)CC[C@]12O`, the 50% inhibitory concentration (IC50) in test [1] is 200 nM.
With `CCC[C@@H](C/C=N/OCCN)[C@@]1(C)CCC2C(CC[C@@H]3C[C@@H](O)CC[C@]23C)C1=O` (stereo not given in full), the IC50 in test [1] worked out at 200 nM. In addition, the EC50 in the test listed under Cavia porcellus was determined as 5600 nM.
As to `C[C@]12CC[C@H](O)C[C@H]1CC[C@@H]1[C@@H]2CC[C@]2(C)[C@@H](C3=CC(=O)OC3)CC[C@]12O` [DIGITOXIGENIN], in the test listed under Cavia porcellus, the EC50 came out at 570 nM.
Turning to `CC[C@H](C/C=N/OCCN(C)C)[C@@]1(C)CCC2C(CC[C@@H]3C[C@@H](O)CC[C@]23C)C1=O` (stereo not given in full), the IC50 in test [1] amounted to 800 nM. That is a sub-micromolar value.
In turn, `C[C@]12CC[C@H](O)C[C@H]1CC[C@@H]1[C@@H]2CC[C@]2(C)[C@H](/C=N/OCCN)CC[C@]12O` gave a 50% inhibitory concentration (IC50) in test [1] of 400 nM.
Take `C[C@]12CC[C@H](O)C[C@H]1CC[C@@H]1[C@@H]2CC[C@]2(C)[C@H](/C=N/OCCCCN)CC[C@]12O`: in test [1], the half-inhibitory concentration (IC50) turned out to be 1000 nM.
In the case of `CC[C@@H](C/C=N/OCCN)[C@@]1(C)CCC2C(CC[C@@H]3C[C@@H](O)CC[C@]23C)C1=O` (stereo not given in full), the half-inhibitory concentration (IC50) in test [1] is 40 nM. Moreover, the concentration giving a half-maximal response (EC50) in the test filed under Cavia porcellus was 1500 nM.
Taken in the same sequence, the figures for `C[C@@H](C/C=N/OCCN(C)C)[C@@]1(C)CCC2C(CC[C@@H]3C[C@@H](O)CC[C@]23C)C1=O` (stereo not given in full) were 130 nM and 3000 nM.
In the case of `CC[C@@H](C/C=N/OCCN(C)C)[C@@]1(C)CCC2C(CC[C@H]3C[C@@H](O)CC[C@]23C)C1=O` (stereo not given in full), the half-inhibitory concentration (IC50) in test [1] is 250 nM.
The same measure, in the same setting: the result for `C[C@]12CC[C@H](O)C[C@H]1CC[C@@H]1[C@@H]2CC[C@]2(C)[C@H](C/C=N/OCCCCN)CC[C@]12O` reads 800 nM.
